# Article PMC4200025 (International Journal of Nanomedicine, 2014)
# Key:
# Type in all cases: in vivo
# [1] = Plasma dye concentration after IV injection; conditions: mice, 24 hours after IV injection
# [2] = Two-compartment pharmacokinetic analysis of plasma data; conditions: ND4 Swiss Webster, mouse, iv, 0.24 mg/kg, distribution half-life, mice, IV 0.24 mg/kg dye, two-compartment model
# [3] = Organ dye content 24 hours after IV injection; conditions: mice
# Outline: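 ND4 Swiss Webster mice (25–30 g, n=3 per group) were anaesthetised with IP pentobarbital (40 mg/kg). They received 0.24 mg/kg dye (conjugate dosed by dye content) via the tail vein. At 24 h, organs were dissected, minced, homogenised and extracted in DMSO for 4 h, then centrifuged at 9,000 rpm for 15 min. Supernatant fluorescence was read against a DMSO calibration curve (785 nm excitation) and normalised to organ mass.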
compound,measurement,setting,value
"CC1(C)C(/C=C/C=C/C=C/C=C2\N(CCCCS(=O)(=O)O)c3ccc4ccccc4c3C2(C)C)=[N+](CCCCS(=O)(=O)[O-])c2ccc3ccccc3c21 [ICG, indocyanine green]",overall recovered percentage of injected dose (plasma plus organs),[1],2.6%
same,recovered percentage of injected dose in plasma,[1],0.8%
same,half-life,[2],~3.06 min
same,"organ dye content, kidneys",[3],at background level
same,"organ dye content, lungs",[3],at background level
